Test results: ChEMBL document CHEMBL1157365, “Efficacy of telavancin in the treatment of experimental endocarditis due to glycopeptide-intermediate Staphylococcus aureus” (Antimicrob Agents Chemother, 2007)
Converted amounts (≈) assume the structure as drawn. The source made the active and inactive calls.

Tests used:
[1] = test system: Staphylococcus aureus; assay: Antibacterial activity against glycopeptide-intermediate resistant Staphylococcus aureus ATCC 700788 by microbroth dilution method; format: functional
Outline: (§1)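 MIC and MBC were determined by broth microdilution in cation-adjusted Mueller-Hinton broth per CLSI guidelines. S. aureus ATCC 29213 served as the control strain. Strains were stored frozen in skim milk at −80°C and subcultured on 5% sheep blood Columbia agar before each run.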

[2] = test system: Staphylococcus aureus; assay: Antibacterial activity against glycopeptide-intermediate resistant Staphylococcus aureus HIP 5836 isolate by microbroth dilution method; format: functional; outline: as §1
[3] = test system: Staphylococcus aureus; assay: Antibacterial activity against glycopeptide-intermediate resistant Staphylococcus aureus HIP 5836 isolate assessed as reduction of bacterial count after 24 hrs by time kill curve study; format: functional
Outline: (§2)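 Duplicate time-kill curves followed CLSI criteria with an inoculum of 10⁵ CFU/ml. Viable counts were taken at 0, 4 and 24 h. Bactericidal activity was defined as a ≥3 log₁₀ CFU/ml drop at 24 h versus the starting inoculum.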

[4] = test system: Staphylococcus aureus; assay: Antibacterial activity against glycopeptide-intermediate resistant Staphylococcus aureus ATCC 700788 assessed as reduction of bacterial count after 24 hrs by time kill curve study; format: functional; outline: as §2
[5] = Cmax in human at 7.5 mg/kg, iv administered every 24 hrs; format: ADME, organism-based; parameters: dose 7.5 mg/kg, route intravenous; conditions: in vivo
[6] = Terminal half life in human at 7.5 mg/kg, iv administered every 24 hrs; format: ADME, organism-based; parameters: dose 7.5 mg/kg, route intravenous; conditions: in vivo
[7] = Terminal half life in human at 10 mg/kg, iv administered every 24 hrs; format: ADME, organism-based; parameters: dose 10 mg/kg, route intravenous; conditions: in vivo
[8] = AUC in human at 7.5 mg/kg, iv administered every 24 hrs; format: ADME, organism-based; parameters: dose 7.5 mg/kg, route intravenous; conditions: plasma
[9] = AUC in human at 10 mg/kg, iv administered every 24 hrs; format: ADME, organism-based; parameters: dose 10 mg/kg, route intravenous; conditions: plasma
[10] = test system: Homo sapiens; assay: Protein binding in human at 7.5 mg/kg, iv administered every 24 hrs; format: ADME, organism-based; parameters: dose 7.5 mg/kg, route intravenous; conditions: in vivo
[11] = test system: Staphylococcus aureus; assay: Antibacterial activity against glycopeptide-intermediate resistant Staphylococcus aureus HIP 5836 isolate infected New Zealand white rabbit endocarditis model assessed as sterile bacterial vegetation at 10 mg/kg, iv administered every 24 hrs for 2 days; format: functional
Outline: (§3)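 After 24 h they were inoculated i.v. through the ear vein with 1 ml of 7 × 10⁵ CFU/ml. Bacteremia was confirmed at 18 h, after which animals were randomized. Human-like kinetics were delivered by computer-controlled pump through a cava catheter for 48 h. Animals were killed 6 drug half-lives later. Aortic vegetations were weighed, homogenized and cultured quantitatively on plates, with broth culture for 1 week. Results are median log₁₀ CFU/g: 2 for broth-only growth, 0 for sterile. Sterility rates were compared by Fisher's exact test.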

[12] = test system: Staphylococcus aureus; assay: Antibacterial activity against glycopeptide-intermediate resistant Staphylococcus aureus HIP 5836 isolate infected New Zealand white rabbit endocarditis model assessed as bacterial count per gram of microbial vegetation at 10 mg/kg, iv administered every 24 hrs for 2 days; format: functional; outline: as §3
[13] = Terminal half life in rabbit at 15 mg/kg, iv; format: ADME, organism-based, Oryctolagus cuniculus; parameters: dose 15 mg/kg, route intravenous; conditions: in vivo
Outline: (§4)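 Healthy rabbits (n = 5) received telavancin at 15 mg/kg i.v. Blood was drawn through a carotid artery catheter. Plasma telavancin was measured by a validated LC-MS/MS method with a lower limit of quantitation of 0.25 μg/ml. The first-order elimination constant, β-phase half-life and AUC were derived from the concentration-time data.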

[14] = AUC in rabbit at 15 mg/kg, iv; format: ADME, organism-based, Oryctolagus cuniculus; parameters: dose 15 mg/kg, route intravenous; conditions: plasma; outline: as §4
[15] = test system: Oryctolagus cuniculus; assay: Protein binding in rabbit at 15 mg/kg, iv; format: ADME, organism-based; parameters: dose 15 mg/kg, route intravenous; conditions: in vivo
[16] = test system: Oryctolagus cuniculus; assay: Protein binding in rabbit at 10 mg/kg, iv; format: ADME, organism-based; parameters: dose 10 mg/kg, route intravenous; conditions: in vivo
[17] = Terminal half life in rabbit at 7.5 mg/kg, iv administered once daily; format: ADME, organism-based, Oryctolagus cuniculus; parameters: dose 7.5 mg/kg, route intravenous; conditions: in vivo
Outline: (§5)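 A computer-controlled pump infused telavancin at precalculated flow rates to reproduce the human 7.5 mg/kg i.v. once-daily serum profile. Plasma levels were measured by validated LC-MS/MS (n = 3 or 5).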

[18] = AUC in rabbit at 7.5 mg/kg, iv administered once daily; format: ADME, organism-based, Oryctolagus cuniculus; parameters: dose 7.5 mg/kg, route intravenous; conditions: plasma; outline: as §5
[19] = Cmax in rabbit at 7.5 mg/kg, iv administered once daily; format: ADME, organism-based, Oryctolagus cuniculus; parameters: dose 7.5 mg/kg, route intravenous; conditions: in vivo; outline: as §5
[20] = Cmax in rabbit at 10 mg/kg, iv administered once daily; format: ADME, organism-based, Oryctolagus cuniculus; parameters: dose 10 mg/kg, route intravenous; conditions: in vivo
[21] = Ratio of AUC in rabbit at 7.5 mg/kg, iv qd to MIC for Staphylococcus aureus HIP 5836 isolate; format: functional
Outline: (§6)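 The AUC came from the rabbit infusion simulating human 7.5 mg/kg i.v. once daily. It was divided by each strain's MIC. MICs were determined by CLSI broth microdilution in cation-adjusted Mueller Hinton broth, with S. aureus ATCC 29213 as the control strain.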

[22] = Ratio of AUC in rabbit at 7.5 mg/kg, iv qd to MIC for Staphylococcus aureus ATCC 700788; format: functional; outline: as §6
[23] = test system: Staphylococcus aureus; assay: Antibacterial activity against glycopeptide-intermediate resistant Staphylococcus aureus ATCC 700788 infected New Zealand white rabbit endocarditis model assessed as survival at 10 mg/kg, iv administered every 24 hrs for 2 days; format: functional; outline: as §3
[24] = test system: Staphylococcus aureus; assay: Antibacterial activity against glycopeptide-intermediate resistant Staphylococcus aureus ATCC 700788 infected New Zealand white rabbit endocarditis model assessed as sterile bacterial vegetation at 10 mg/kg, iv administered every 24 hrs for 2 days; format: functional; outline: as §3
[25] = test system: Staphylococcus aureus; assay: Antibacterial activity against glycopeptide-intermediate resistant Staphylococcus aureus ATCC 700788 infected New Zealand white rabbit endocarditis model assessed as bacterial count per gram of microbial vegetation at 10 mg/kg, iv administered every 24 hrs for 2 days; format: functional; outline: as §3
[26] = test system: Staphylococcus aureus; assay: Antibacterial activity against glycopeptide-intermediate resistant Staphylococcus aureus HIP 5836 isolate infected New Zealand white rabbit endocarditis model assessed as survival at 10 mg/kg, iv administered every 24 hrs for 2 days; format: functional; outline: as §3
[27] = test system: Homo sapiens; assay: Protein binding in human at 10 mg/kg, iv administered every 24 hrs; format: ADME, organism-based; parameters: dose 10 mg/kg, route intravenous; conditions: in vivo
[28] = Cmax in human at 1 g, iv administered every 12 hrs; format: ADME, organism-based; parameters: dose 1 g, route intravenous; conditions: in vivo
[29] = Terminal half life in human at 1 g, iv administered every 12 hrs; format: ADME, organism-based; conditions: in vivo
[30] = AUC in human at 1 g, iv administered every 12 hrs; format: ADME, organism-based; conditions: plasma
[31] = Protein binding in human at 1 g, iv administered every 12 hrs; format: ADME, organism-based; conditions: in vivo, read-out: PB
[32] = AUC in rabbit at 25 mg/kg, iv; format: ADME, organism-based, Oryctolagus cuniculus; parameters: dose 25 mg/kg, route intravenous; conditions: plasma
Outline: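 Five healthy rabbits received a 25 mg/kg i.v. dose through a jugular-to-cava catheter. Blood was drawn through a carotid catheter at 0, 0.25, 0.5, 1, 2, 3, 4, 5 and 6 h. Plasma vancomycin was measured by latex-boosted immunoturbidimetry, detection limit 0.8 μg/ml. Elimination rate, half-life and AUC were reported as mean ± variation.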

[33] = Terminal half life in rabbit at 1 g, iv administered twice daily; format: ADME, organism-based, Oryctolagus cuniculus; conditions: in vivo
Outline: (§7)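 Rabbits carried a carotid artery catheter for blood sampling and a jugular-to-cava catheter for infusion. A computer-controlled pump delivered the drug to simulate the human profile of 1 g i.v. twice daily. Vancomycin was measured by latex-boosted immunoturbidimetry, detection limit 0.8 μg/ml. Rabbits per group: n = 3 or 5.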

[34] = AUC in rabbit at 1 g, iv administered twice daily; format: ADME, organism-based, Oryctolagus cuniculus; conditions: plasma; outline: as §7
[35] = Cmax in rabbit at 1 g, iv administered twice daily; format: ADME, organism-based, Oryctolagus cuniculus; parameters: dose 1 g, route intravenous; conditions: in vivo; outline: as §7
[36] = Ratio of AUC in rabbit at 1 g, iv bid to MIC for Staphylococcus aureus HIP 5836 isolate; format: functional
Outline: (§8)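 A computer-controlled pump infused vancomycin to mimic the human 1 g i.v. every-12-h profile. Blood was drawn at 0–6 h after infusion start. Vancomycin was measured by latex-boosted immunoturbidimetry (detection limit 0.8 μg/ml). AUC was divided by the MIC, determined by CLSI broth microdilution in cation-adjusted Mueller-Hinton broth.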

[37] = Ratio of AUC in rabbit at 1 g, iv bid to MIC for Staphylococcus aureus ATCC 700788; format: functional; outline: as §8
[38] = test system: Staphylococcus aureus; assay: Antibacterial activity against glycopeptide-intermediate resistant Staphylococcus aureus ATCC 700788 infected New Zealand white rabbit endocarditis model assessed as bacterial count per gram of microbial vegetation at 1 g, iv administered every 12 hrs for 2 days
[39] = test system: Staphylococcus aureus; assay: Antibacterial activity against glycopeptide-intermediate resistant Staphylococcus aureus HIP 5836 isolate infected New Zealand white rabbit endocarditis model assessed as bacterial count per gram of microbial vegetation at 1 g, iv administered every 12 hrs for 2 days

Compound: CCCCCCCCCCNCCN[C@@]1(C)C[C@H](O[C@H]2[C@H](Oc3c4cc5cc3Oc3ccc(cc3Cl)[C@@H](O)[C@@H](NC(=O)[C@@H](CC(C)C)NC)C(=O)N[C@@H](CC(N)=O)C(=O)N[C@H]5C(=O)N[C@H]3C(=O)N[C@H](C(=O)N[C@H](C(=O)O)c5cc(O)c(CNCP(=O)(O)O)c(O)c5-c5cc3ccc5O)[C@H](O)c3ccc(c(Cl)c3)O4)O[C@H](CO)[C@@H](O)[C@@H]2O)O[C@@H](C)[C@H]1O [TELAVANCIN]
- MBC [1]: 4 µg/mL (≈ 2.28 µM)
- MIC [1]: 1 µg/mL (≈ 0.57 µM)
- MBC [2]: 8 µg/mL (≈ 4.56 µM)
- MIC [2]: 4 µg/mL (≈ 2.28 µM)
- log10CFU/ml [3]: 2
- log10CFU/ml [4]: 2
- Cmax [5]: 89 µg/mL
- half-life [6]: 6.18 h
- half-life [7]: 7.41 h
- AUC at 24 h [8]: 604 µg·h/mL
- AUC at 24 h [9]: 785 µg·h/mL
- Activity [10]: 90%
- Activity [11]: 31%
- log10cfu [12]: 4.4
- half-life [13]: 1.2 h
- AUC [14]: 270 µg·h/mL
- Activity [15]: 90%
- Activity [16]: 90%
- half-life [17]: 4.6 h
- AUC [18]: 638 µg·h/mL
- Cmax [19]: 90 µg/mL
- Cmax [20]: 114 µg/mL
- RatioAUC/MIC [21]: 159.5
- RatioAUC/MIC [22]: 638
- Activity [23]: 94%
- Activity [24]: 37%
- log10cfu [25]: 4.6
- Activity [26]: 94%
- Activity [27]: 90%

Compound: CN[C@H](CC(C)C)C(=O)N[C@H]1C(=O)N[C@@H](CC(N)=O)C(=O)N[C@H]2C(=O)N[C@H]3C(=O)N[C@H](C(=O)N[C@H](C(=O)O)c4cc(O)cc(O)c4-c4cc3ccc4O)[C@H](O)c3ccc(c(Cl)c3)Oc3cc2cc(c3O[C@@H]2O[C@H](CO)[C@@H](O)[C@H](O)[C@H]2O[C@H]2C[C@](C)(N)[C@H](O)[C@H](C)O2)Oc2ccc(cc2Cl)[C@H]1O [VANCOMYCIN]
- Cmax [28]: 52 µg/mL
- MBC [1]: 128 µg/mL (≈ 88.3 µM)
- MIC [1]: 8 µg/mL (≈ 5.52 µM)
- MBC [2]: 128 µg/mL (≈ 88.3 µM)
- MIC [2]: 8 µg/mL (≈ 5.52 µM)
- Activity [3]: Active
- Activity [4]: Active
- half-life [29]: 4.6 h
- AUC at 12 h [30]: 359 µg·h/mL
- fraction unbound at 12 h [31]: 0.5
- AUC [32]: 101 µg·h/mL
- half-life [33]: 3.8 h
- AUC [34]: 299 µg·h/mL
- Cmax [35]: 46 µg/mL
- RatioAUC/MIC [36]: 37.3
- RatioAUC/MIC [37]: 37.3
- log10cfu [38]: 6.6
- log10cfu [39]: 6.7
